Five compounds from ChEMBL document CHEMBL1629438, “Selective peroxisome proliferator-activated receptor δ isosteric selenium agonists as potent anti-atherogenic agents in vivo” (Bioorg Med Chem Lett, 2010) can be followed below.

Each structure is given as a SMILES string. Calls of active or inactive are those of the source. The rule behind the calls is not given here.

By EC50 is commonly meant the concentration that produces a half-maximal response. A word on the Cmax: it is the peak of the concentration-time curve.

In data set [1] the target is T1, Peroxisome proliferator-activated receptor delta (Homo sapiens, UniProt Q03181).
T1 sequence (Q03181 whole entry): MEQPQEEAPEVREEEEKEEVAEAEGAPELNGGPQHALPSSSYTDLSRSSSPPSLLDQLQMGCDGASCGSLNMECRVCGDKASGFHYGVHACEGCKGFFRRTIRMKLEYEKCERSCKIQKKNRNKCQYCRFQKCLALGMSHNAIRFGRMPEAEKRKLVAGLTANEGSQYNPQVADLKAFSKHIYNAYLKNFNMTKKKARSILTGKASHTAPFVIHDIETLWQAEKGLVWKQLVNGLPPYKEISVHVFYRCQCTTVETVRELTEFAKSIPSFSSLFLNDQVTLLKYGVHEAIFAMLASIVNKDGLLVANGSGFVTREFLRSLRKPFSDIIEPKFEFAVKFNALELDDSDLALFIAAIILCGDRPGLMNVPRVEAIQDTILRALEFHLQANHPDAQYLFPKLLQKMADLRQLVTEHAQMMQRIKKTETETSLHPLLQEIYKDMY
Briefly: Agonist activity at human PPAR-delta expressed in african green monkey CV-1 cells after 24 hrs by luciferase reporter gene assay. The format is functional, cell-based. The procedure, abridged: (§1)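 Cell-based co-transfection reporter assay, with EC50 values derived for each PPAR subtype.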
In general terms: In a reporter assay the amount or activity of a reporter protein is the signal.

In data set [2] the target is T2, Peroxisome proliferator-activated receptor gamma (Homo sapiens, UniProt P37231).
T2 sequence (P37231 whole entry): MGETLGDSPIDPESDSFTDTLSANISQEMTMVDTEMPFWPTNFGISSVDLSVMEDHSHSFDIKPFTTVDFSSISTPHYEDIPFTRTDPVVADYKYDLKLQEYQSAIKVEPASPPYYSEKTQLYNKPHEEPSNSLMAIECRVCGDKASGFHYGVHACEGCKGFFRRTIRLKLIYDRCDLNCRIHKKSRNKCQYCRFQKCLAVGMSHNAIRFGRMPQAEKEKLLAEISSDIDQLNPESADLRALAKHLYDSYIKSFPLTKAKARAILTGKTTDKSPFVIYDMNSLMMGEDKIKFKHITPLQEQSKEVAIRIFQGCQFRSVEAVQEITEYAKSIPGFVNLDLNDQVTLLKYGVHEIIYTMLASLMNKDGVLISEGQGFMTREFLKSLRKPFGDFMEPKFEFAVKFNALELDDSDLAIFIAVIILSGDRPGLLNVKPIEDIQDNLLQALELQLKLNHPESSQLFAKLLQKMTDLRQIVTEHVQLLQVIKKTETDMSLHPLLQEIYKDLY
The data set can be described thus: Agonist activity at human PPAR-gamma expressed in african green monkey CV-1 cells after 24 hrs by luciferase reporter gene assay. The format is functional, cell-based.

In data set [3] the target is T3, Peroxisome proliferator-activated receptor alpha (Homo sapiens, UniProt Q07869).
T3 sequence (Q07869 whole entry): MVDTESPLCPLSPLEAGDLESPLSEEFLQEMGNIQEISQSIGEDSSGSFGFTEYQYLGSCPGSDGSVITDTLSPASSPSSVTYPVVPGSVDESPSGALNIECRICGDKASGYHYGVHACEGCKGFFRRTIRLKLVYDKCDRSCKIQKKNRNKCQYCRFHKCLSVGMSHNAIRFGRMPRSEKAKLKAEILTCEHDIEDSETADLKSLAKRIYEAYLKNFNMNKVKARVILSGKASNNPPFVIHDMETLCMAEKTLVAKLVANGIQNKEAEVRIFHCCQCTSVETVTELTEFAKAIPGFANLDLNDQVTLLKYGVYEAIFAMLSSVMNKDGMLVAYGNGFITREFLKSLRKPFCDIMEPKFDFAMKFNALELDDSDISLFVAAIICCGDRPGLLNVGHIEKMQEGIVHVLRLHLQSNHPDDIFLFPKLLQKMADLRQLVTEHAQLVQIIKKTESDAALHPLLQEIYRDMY
Briefly: Agonist activity at human PPAR-alpha expressed in african green monkey CV-1 cells after 24 hrs by luciferase reporter gene assay. The format is functional, cell-based. Put shortly:
as §1

Data set [4] deals with T4, Peroxisome proliferator-activated receptor gamma (Mus musculus) (UniProt P37238).
T4 sequence (whole entry): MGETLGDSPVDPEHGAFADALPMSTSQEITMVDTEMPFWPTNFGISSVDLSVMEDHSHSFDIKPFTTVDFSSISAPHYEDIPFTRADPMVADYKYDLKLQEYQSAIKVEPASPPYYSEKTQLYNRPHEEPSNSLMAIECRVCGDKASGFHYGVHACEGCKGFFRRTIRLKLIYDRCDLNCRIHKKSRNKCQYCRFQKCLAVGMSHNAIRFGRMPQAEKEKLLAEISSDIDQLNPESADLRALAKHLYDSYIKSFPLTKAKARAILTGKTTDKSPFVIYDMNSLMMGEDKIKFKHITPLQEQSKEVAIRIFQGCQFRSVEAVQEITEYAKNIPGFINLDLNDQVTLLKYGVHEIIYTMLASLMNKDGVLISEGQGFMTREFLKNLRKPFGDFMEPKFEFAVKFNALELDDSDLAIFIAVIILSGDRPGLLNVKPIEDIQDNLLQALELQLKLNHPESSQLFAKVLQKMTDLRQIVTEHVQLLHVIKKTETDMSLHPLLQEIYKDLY
Briefly: Agonist activity at mouse PPAR-gammaexpressed in african green monkey CV-1 cells after 24 hrs by luciferase reporter gene assay. The format is functional, cell-based.

Data set [5] has as its system Mus musculus. Briefly: Antiatherogenic effect in HC/HF diet-fed apolipoprotein E-deficient C57BL/6J mouse assessed as increase in HDL-cholesterol at 2 mg/kg/day for 4 weeks. The format is functional, organism-based. The procedure, abridged:
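Apoe-/- mice, eight weeks old, fed an atherogenic HC/HF diet (1.25% cholesterol, 21% fat) for 14 weeks. They received 2 mg/kg/day of test agent (n = 7) or vehicle (n = 6) over the final 4 weeks, then were compared with the vehicle group.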

A short description of data set [6]: Drug level in LDLR-deficient mouse serum at 60 mg/kg. The format is ADME, organism-based. Also on record: dose 60 mg/kg.
Data set [7] concerns the target T5, Peroxisome proliferator-activated receptor alpha (Mus musculus) (UniProt P23204).
T5 sequence (whole entry): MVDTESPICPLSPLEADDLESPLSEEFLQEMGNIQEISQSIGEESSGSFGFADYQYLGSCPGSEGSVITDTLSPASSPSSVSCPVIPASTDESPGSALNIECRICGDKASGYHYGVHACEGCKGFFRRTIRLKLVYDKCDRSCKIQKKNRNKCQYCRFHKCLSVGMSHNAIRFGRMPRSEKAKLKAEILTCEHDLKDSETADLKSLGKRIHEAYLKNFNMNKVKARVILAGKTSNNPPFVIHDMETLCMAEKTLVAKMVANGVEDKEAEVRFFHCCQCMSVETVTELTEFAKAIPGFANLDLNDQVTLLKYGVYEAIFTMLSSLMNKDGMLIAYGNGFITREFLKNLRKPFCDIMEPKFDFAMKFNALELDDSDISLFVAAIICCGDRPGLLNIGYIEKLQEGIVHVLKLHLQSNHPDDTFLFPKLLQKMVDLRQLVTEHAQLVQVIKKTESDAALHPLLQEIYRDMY
Briefly: Agonist activity at mouse PPAR-alpha expressed in african green monkey CV-1 cells after 24 hrs by luciferase reporter gene assay. The format is functional, cell-based.

Data set [8] relates to Mus musculus. Briefly: Toxicity in LDLR-deficient mouse assessed as increase in liver weight at 60 mg/kg. The conditions noted are these: in vivo. Also on record: dose 60 mg/kg. The format is organism-based.

With `Cc1cc([Se]Cc2sc(-c3ccc(C(F)(F)F)c(F)c3)nc2C)ccc1OCC(=O)O`, the EC50 in data set [1] was 1 nM; in data set [2], more than 1000 nM; in data set [3], 350 nM.

For the compound `CCC(Oc1ccc([Se]Cc2sc(-c3ccc(C(F)(F)F)cc3)nc2C)cc1C)C(=O)O` (configuration not stated), the EC50 in data set [1] was 6.2 nM; in data set [2], more than 1000 nM; in data set [3] it was 83.1 nM.

As for `Cc1cc([Se]Cc2sc(-c3ccc(C(F)(F)F)cc3)nc2C)ccc1OC(C)(C)C(=O)O`, the EC50 in data set [1] worked out at 4.5 nM; in data set [2] it was 100 nM; in data set [3], 15.2 nM.

As for `Cc1cc(SCc2sc(-c3ccc(C(F)(F)F)c(F)c3)nc2C)ccc1OCC(=O)O`, the result (in data set [4]; in the data set on Mus musculus [5]; in data set [7]) was Active. Also, in data set [6], the peak level (Cmax) was 21 µM. Moreover, the Activity result with Mus musculus [8] is “Toxic”.

With `Cc1cc([Se]Cc2sc(-c3ccc(C(F)(F)F)cc3)nc2C)ccc1OC(C)C(=O)O` (configuration not stated), the concentration for a half-maximal effect (EC50) in data set [1] was 11 nM; in data set [2], more than 1000 nM; in data set [3], 120 nM.
